{"data": "Experimental data pooled from the literature", "EGFR L861Q": "Epidermal growth factor receptor (EGFR, Homo sapiens, UniProt P00533, L861Q)", "EGFR del746-750": "Epidermal growth factor receptor (EGFR, Homo sapiens, UniProt P00533, del746-750)", "EGFR L858R/T790M": "Epidermal growth factor receptor (EGFR, Homo sapiens, UniProt P00533, L858R/T790M)", "EGFR T790M": "Epidermal growth factor receptor (EGFR, Homo sapiens, UniProt P00533, T790M)", "EGFR del747-752/P753S": "Epidermal growth factor receptor (EGFR, Homo sapiens, UniProt P00533, del747-752/P753S)", "EGFR del752-759": "Epidermal growth factor receptor (EGFR, Homo sapiens, UniProt P00533, del752-759)", "EGFR L858R": "Epidermal growth factor receptor (EGFR, Homo sapiens, UniProt P00533, L858R)"}
{"Structure (SMILES)": "Cc1ccc(NC(=O)c2ccc(C)c(C(F)(F)F)c2)cc1C#Cc1nn(C2CCC(O)CC2)c2ncnc(N)c12 (stereo not drawn)", "target": "EGFR L861Q", "read-out": "cell-free assay", "tested at": "10 µM", "endpoint": "remaining signal", "value": "0%"}
{"Structure (SMILES)": "Nc1ncnc2occ(-c3ccc(NC(=O)Nc4cc(C(F)(F)F)ccc4F)cc3)c12", "target": "EGFR del746-750", "read-out": "cell-free assay", "tested at": "20 µM", "endpoint": "remaining signal", "value": "34%"}
{"Structure (SMILES)": "Cc1cc(NC(=O)c2cccc3cc(-c4cccc5[nH]nc(N)c45)ccc23)ccc1F", "target": "EGFR L858R/T790M", "read-out": "enzyme activity", "action": "inhibitor", "tested at": "0.1 µM", "endpoint": "activity vs control", "value": "103%"}
{"Structure (SMILES)": "Cc1cnc(NC2CCOCC2)nc1-n1cnc(C(=O)NC(CN)c2cc(F)cc(Cl)c2)c1 (stereo not drawn)", "target": "EGFR L861Q", "read-out": "enzyme activity", "action": "inhibitor", "technique": "radiometric", "tested at": "1 µM", "endpoint": "remaining activity", "value": "108%"}
{"Structure (SMILES)": "CN(CCCC(F)(F)F)c1nccc(-c2cnn3ncccc23)n1", "target": "EGFR T790M", "read-out": "binding", "tested at": "1 µM", "endpoint": "remaining binding", "value": "78%"}
{"Structure (SMILES)": "COc1ccc2c(O[C@@H]3C[C@H]4C(=O)N[C@]5(C(=O)O)CC5/C=C\\CCCCC[C@H](NC(=O)OC5CCCC5)C(=O)N4C3)cc(-c3csc(NC(=O)C(C)C)n3)nc2c1C (stereo partly drawn)", "target": "EGFR del747-752/P753S", "read-out": "cell-free assay", "technique": "competition with immobilised ligand", "tested at": "1 µM", "endpoint": "remaining binding", "value": "81%"}
{"Structure (SMILES)": "COc1cc(-c2cc(-c3ccc(N4CCNCC4)cc3)cnc2N)cc(OC)c1OC", "target": "EGFR L861Q", "read-out": "enzyme activity", "action": "inhibitor", "tested at": "0.1 µM", "endpoint": "inhibition", "value": "6%"}
{"Structure (SMILES)": "CN([C@@H]1CCc2c(CC(=O)O)c3cc(S(C)(=O)=O)ccc3n2C1)S(=O)(=O)c1ccc(F)cc1", "target": "EGFR L858R/T790M", "read-out": "cell-free assay", "technique": "competition with immobilised ligand", "tested at": "1 µM", "endpoint": "remaining binding", "value": "100%"}
{"Structure (SMILES)": "Cc1ccc(C(=O)Nc2ccc(CN3CCN(C)CC3)c(C(F)(F)F)c2)cc1C#Cc1cnc2cccnn12", "target": "EGFR del746-750", "read-out": "cell-free assay", "tested at": "23.5 nM", "endpoint": "remaining signal", "value": "64%"}
{"Structure (SMILES)": "C[C@H]1CCN(c2nccc(-c3cnn4ncccc34)n2)C1", "target": "EGFR del752-759", "read-out": "binding", "tested at": "1 µM", "endpoint": "remaining binding", "value": "97%"}
{"Structure (SMILES)": "NS(=O)(=O)c1cc(NC(=O)C2(c3ccccc3Cl)CC2)ccc1Oc1cccc(Cl)c1", "target": "Epidermal growth factor receptor (EGFR, Homo sapiens, UniProt P00533, G719S)", "read-out": "cell-free assay", "technique": "competition with immobilised ligand", "tested at": "1 µM", "endpoint": "remaining binding", "value": "98%"}
{"Structure (SMILES)": "N[C@H]1CCN(c2nccc(-c3cnn4ncccc34)n2)C1", "target": "EGFR del752-759", "read-out": "binding", "tested at": "1 µM", "endpoint": "remaining binding", "value": "88%"}
{"Structure (SMILES)": "COc1ccc2cc(OCC3(C(=O)O)CN(C(=O)c4ccc(F)cc4)C3)ccc2c1", "target": "EGFR L858R", "read-out": "cell-free assay", "technique": "competition with immobilised ligand", "tested at": "1 µM", "endpoint": "remaining binding", "value": "100%"}
{"Structure (SMILES)": "CC/C(=N\\NC(=O)NCc1cccc(O)c1)c1ccc(O)c(C)c1O", "target": "EGFR T790M", "read-out": "enzyme activity", "action": "inhibitor", "tested at": "0.1 µM", "endpoint": "inhibition", "value": "1.5%"}
{"Structure (SMILES)": "CNC(=O)Nc1ccc2c(c1)[C@@]1(CC2)OC(=O)N(CC(=O)N(Cc2ccc(F)cc2)[C@@H](C)C(F)(F)F)C1=O", "target": "EGFR del747-752/P753S", "read-out": "cell-free assay", "technique": "competition with immobilised ligand", "tested at": "1 µM", "endpoint": "remaining binding", "value": "85%"}
{"Structure (SMILES)": "CN(C)c1nccc(-c2cnc3ncccn23)n1", "target": "EGFR L858R", "read-out": "binding", "tested at": "1 µM", "endpoint": "remaining binding", "value": "89%"}
{"Structure (SMILES)": "COc1cc(-c2cn(C3CCc4ccccc4N(CC(F)(F)F)C3=O)nn2)ccc1-n1ccc(C)n1 (stereo not drawn)", "target": "EGFR del746-750", "read-out": "cell-free assay", "technique": "competition with immobilised ligand", "tested at": "1 µM", "endpoint": "remaining binding", "value": "100%"}
{"Structure (SMILES)": "COc1ccnn2ncc(-c3ccnc(N(C)C)n3)c12", "target": "EGFR T790M", "read-out": "binding", "tested at": "1 µM", "endpoint": "remaining binding", "value": "100%"}
